Test results: ChEMBL document CHEMBL3526003, “Pharmacokinetics of the monohydroxy derivative of oxcarbazepine and its enantiomers after a single intravenous dose given as racemate compared with a single oral dose of oxcarbazepine” (Drug Metab Dispos, 2011)

Assays:
[1] = Renal clearance in human treated with oxcarbazepine at 300 mg, po administered as one-film coated tablet by high-performance liquid chromatography; assay type: ADME, organism-based, Kidney; details: in vivo
Outline: (§1)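 300 mg oral tablet given to 12 healthy adults. Urine was collected in fractions up to 72 h and kept at 2–8 °C, then frozen at -20 °C. Analytes were measured by HPLC before and after β-glucuronidase hydrolysis (pH 6.7, 37 °C, about 15 h). Renal clearance was Ae/plasma AUC. Urinary terminal half-life came from log-linear slopes between 4–18 h and 40–64 h.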

[2] = Volume of distribution at steady state in human treated with monohydroxy derivative of OXC at 250 mg, iv administered as infusion over 30 mins by high-performance liquid chromatography; assay type: ADME, organism-based; details: in vivo, read-out: Vdss
Outline: (§2)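 250 mg racemic MHD infused intravenously over 30 min to 12 healthy adults. Plasma was drawn at 0 to 30 min and up to 72 h, and urine was fractionated to 72 h. Enantioselective HPLC was used. Renal clearance was Ae/AUC; Vss was CL_T·MRT (AUMC/AUC). Urinary half-life came from log-linear slopes between 4–18 h and 40–64 h.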

[3] = Apparent terminal half life in human plasma treated with oxcarbazepine at 300 mg, po administered as one-film coated tablet by high-performance liquid chromatography; assay type: ADME, organism-based; details: read-out: betat1/2(app) (converted)
Outline: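 Healthy adult volunteers (6 male, 6 female), randomized two-way crossover with at least one week washout; single oral 300 mg film-coated oxcarbazepine tablet, fasting. Heparinized plasma sampled 0–72 h post dose, stored -80 C; MHD enantiomers quantified by enantioselective HPLC.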

[4] = Drug excretion in human urine assessed as total amount of drug eliminated treated with oxcarbazepine at 300 mg, po administered as one-film coated tablet by high-performance liquid chromatography; assay type: ADME, organism-based; details: read-out: Ae; outline: as §1
[5] = Apparent terminal half life in human plasma treated with monohydroxy derivative of OXC at 250 mg, iv administered as infusion over 30 mins by high-performance liquid chromatography; assay type: ADME, organism-based; details: read-out: betat1/2(app) (converted)
Outline: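 Healthy adult volunteers (6 male, 6 female), randomized two-way crossover with at least one week washout; single 250 mg racemic MHD infused i.v. over 30 min. Heparinized plasma sampled 0–30 min then 1–72 h after start of infusion, stored -80 C; enantiomers quantified by enantioselective HPLC.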

[6] = Renal clearance in human treated with monohydroxy derivative of OXC at 250 mg, iv administered as infusion over 30 mins by high-performance liquid chromatography; assay type: ADME, organism-based, Kidney; details: in vivo; outline: as §2
[7] = AUC (0 to 72 hrs) in human treated with monohydroxy derivative of OXC at 200 mg, iv administered as single dose by high-performance liquid chromatography; assay type: ADME, organism-based; parameters: time < 72 hr, dose 200 mg, route intravenous; details: plasma
Outline: (§3)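 Pilot ascending-dose study: one healthy subject per level received 150, 200 or 250 mg racemic MHD intravenously as a single dose. Plasma was sampled to 72 h and assayed by non-enantioselective and enantioselective HPLC. AUC(0-72h) was computed by the linear trapezoidal method.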

[8] = Total plasma clearance in human treated with monohydroxy derivative of OXC at 250 mg, iv administered as single dose by high-performance liquid chromatography; assay type: ADME, organism-based
Outline: (§4)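 Pilot study: single intravenous racemic MHD at 150, 200 or 250 mg, one subject per dose. Plasma was sampled to 72 h and analysed by HPLC. Total plasma clearance was computed as Dose/AUC, with AUC from the linear trapezoidal rule.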

[9] = Tmax in human treated with oxcarbazepine at 300 mg, po administered as one-film coated tablet by high-performance liquid chromatography; assay type: ADME, organism-based; details: in vivo
Outline: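 Healthy adults (6 male, 6 female) took a single dose under fasting conditions in an open randomized two-way crossover with at least one week washout. Heparinized plasma was sampled at 0, 1, 2, 3, 4, 6, 8, 10, 24, 32, 48, 56 and 72 h, and stored at -80 C. Analytes were measured by HPLC (UV 210 nm for MHD). Cmax and Tmax are the highest observed concentration and its time relative to dosing.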

[10] = Total plasma clearance in human treated with monohydroxy derivative of OXC at 200 mg, iv administered as single dose by high-performance liquid chromatography; assay type: ADME, organism-based; outline: as §4
[11] = AUC (0 to 72 hrs) in human treated with monohydroxy derivative of OXC at 250 mg, iv administered as single dose by high-performance liquid chromatography; assay type: ADME, organism-based; parameters: dose 250 mg, time < 72 hr, route intravenous; details: plasma; outline: as §3
[12] = Terminal half life in human urine treated with monohydroxy derivative of OXC at 250 mg, iv administered as infusion over 30 mins by high-performance liquid chromatography; assay type: ADME, organism-based; details: read-out: beta t1/2 (converted); outline: as §2
[13] = Cmax in human treated with oxcarbazepine at 300 mg, po administered as one-film coated tablet by high-performance liquid chromatography; assay type: ADME, organism-based; parameters: dose 300 mg, route oral; details: in vivo
Outline: (§5)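 Healthy adults (6 male, 6 female), single 300 mg film-coated tablet by mouth, fasting, in a randomized two-way crossover with at least one week of washout. Venous heparinized blood was drawn at 0–72 h. Plasma was separated at 2200 g and stored at -80 °C. Non-enantioselective and enantioselective HPLC were used. Cmax/tmax were the observed peak; AUC was by linear trapezoidal rule.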

[14] = Terminal half life in human urine treated with oxcarbazepine at 300 mg, po administered as one-film coated tablet by high-performance liquid chromatography; assay type: ADME, organism-based; details: read-out: beta t1/2 (converted); outline: as §1
[15] = Total plasma clearance in human treated with monohydroxy derivative of OXC at 150 mg, iv administered as single dose by high-performance liquid chromatography; assay type: ADME, organism-based; outline: as §4
[16] = AUC (0 to 72 hrs) in human treated with monohydroxy derivative of OXC at 150 mg, iv administered as single dose by high-performance liquid chromatography; assay type: ADME, organism-based; parameters: dose 150 mg, time < 72 hr, route intravenous; details: plasma; outline: as §3
[17] = Tmax in human treated with monohydroxy derivative of OXC at 250 mg, iv administered as infusion over 30 mins by high-performance liquid chromatography; assay type: ADME, organism-based; details: in vivo
Outline: (§6)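 Healthy adults (6 male, 6 female) in an open randomized two-way crossover with at least one week washout. Venous heparinized plasma was sampled at 0, 5, 10, 15, 20, 25 and 30 min and at 1-72 h after the start of infusion, and stored at -80 C. Analytes were measured by non-enantioselective and enantioselective HPLC. Tmax is the observed time of peak concentration, reported as a median.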

[18] = Cmax in human treated with monohydroxy derivative of OXC at 250 mg, iv administered as infusion over 30 mins by high-performance liquid chromatography; assay type: ADME, organism-based; parameters: dose 250 mg, route intravenous; details: in vivo; outline: as §6
[19] = Total plasma clearance in human at 150 mg, iv administered as single dose by high-performance liquid chromatography; assay type: ADME, organism-based; outline: as §4
[20] = AUC (0 to 72 hrs) in human at 150 mg, iv administered as single dose by high-performance liquid chromatography; assay type: ADME, organism-based; parameters: dose 150 mg, time < 72 hr, route intravenous; details: plasma; outline: as §3
[21] = Drug excretion in human urine assessed as total amount of drug eliminated at 250 mg, iv administered as single dose measured for 72 hrs post-dose by high-performance liquid chromatography; assay type: ADME, organism-based; details: read-out: Ae
Outline: (§7)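 Pilot ascending-dose study: one subject per level received single intravenous racemic MHD (150, 200, 250 mg). Urine was pooled 0–72 h, and unchanged drug was measured by HPLC as percent of dose excreted. Renal clearance was the amount excreted unchanged divided by plasma AUC.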

[22] = Total plasma clearance in human at 250 mg, iv administered as single dose by high-performance liquid chromatography; assay type: ADME, organism-based; outline: as §4
[23] = Total plasma clearance in human at 200 mg, iv administered as single dose by high-performance liquid chromatography; assay type: ADME, organism-based; outline: as §4
[24] = Renal clearance in human at 150 mg, iv administered as single dose by high-performance liquid chromatography; assay type: ADME, organism-based, Kidney; details: in vivo; outline: as §7
[25] = AUC (0 to 72 hrs) in human at 200 mg, iv administered as single dose by high-performance liquid chromatography; assay type: ADME, organism-based; parameters: dose 200 mg, time < 72 hr, route intravenous; details: plasma; outline: as §3
[26] = Renal clearance in human at 200 mg, iv administered as single dose by high-performance liquid chromatography; assay type: ADME, organism-based, Kidney; details: in vivo; outline: as §7
[27] = Renal clearance in human at 250 mg, iv administered as single dose by high-performance liquid chromatography; assay type: ADME, organism-based, Kidney; details: in vivo; outline: as §7
[28] = AUC (0 to 72 hrs) in human at 250 mg, iv administered as single dose by high-performance liquid chromatography; assay type: ADME, organism-based; parameters: dose 250 mg, time < 72 hr, route intravenous; details: plasma; outline: as §3
[29] = Drug excretion in human urine assessed as total amount of drug eliminated at 150 mg, iv administered as single dose measured for 72 hrs post-dose by high-performance liquid chromatography; assay type: ADME, organism-based; details: read-out: Ae; outline: as §7
[30] = Drug excretion in human urine assessed as total amount of drug eliminated at 200 mg, iv administered as single dose measured for 72 hrs post-dose by high-performance liquid chromatography; assay type: ADME, organism-based; details: read-out: Ae; outline: as §7
[31] = AUC in human at 250 mg, iv administered as infusion over 30 mins by non-enantiospecific assay based high-performance liquid chromatography; assay type: ADME, organism-based; parameters: time < 0.5 hr, dose 250 mg, route intravenous; details: plasma
Outline: (§8)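 Crossover of 12 healthy adults: 250 mg racemic MHD infused intravenously over 30 min versus a 300 mg oral tablet, with at least one week of washout. Plasma MHD was measured by non-enantioselective HPLC-UV at 210 nm after C18 solid-phase extraction (LOQ 0.1 µmol/L). Bioavailability f was the dose-corrected ratio of oral to intravenous AUC.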

[32] = AUC (0 to 32/48 hrs) in human treated with oxcarbazepine at 300 mg, po administered as one-film coated tablet by high-performance liquid chromatography; assay type: ADME, organism-based; details: plasma; outline: as §5
[33] = Oral bioavailability in human at 300 mg administered as one-film coated tablet by non-enantiospecific assay based high-performance liquid chromatography; assay type: ADME, organism-based; details: in vivo; outline: as §8
[34] = AUC in human at 300 mg, po administered as one-film coated tablet by high-performance liquid chromatography; assay type: ADME, organism-based; details: plasma; outline: as §5
[35] = Cmax in human at 300 mg, po administered as one-film coated tablet by high-performance liquid chromatography; assay type: ADME, organism-based; parameters: dose 300 mg, route oral; details: in vivo; outline: as §5
[36] = Tmax in human at 300 mg, po administered as one-film coated tablet by high-performance liquid chromatography; assay type: ADME, organism-based; details: in vivo; outline: as §5
Plasma = assay: Drug level in human plasma at 400 mg, po; assay type: ADME, cell-free

NC(=O)N1c2ccccc2C[C@@H](O)c2ccccc21
CL renal [1]: 16.7 mL/min
Vd [2]: 54.7 L
half-life [3]: 15.8 h
dose excreted [4]: 4.85%
half-life [5]: 9 h
CL renal at 0.5 h [6]: 15 mL/min
AUC(0-t) at 72 h [7]: 59.1 µM·h
clearance [8]: 62.2 mL/min
Tmax [9]: 3.5 h
clearance [10]: 111 mL/min
AUC(0-t) at 72 h [11]: 132 µM·h
half-life [12]: 9 h
Cmax [13]: 3000 nM
half-life [14]: 7 h
clearance [15]: 88.3 mL/min
AUC(0-t) at 72 h [16]: 55.7 µM·h

NC(=O)N1c2ccccc2[C@@H](O)[C@H](O)c2ccccc21
dose excreted [4]: 2.7%
Tmax [9]: 24 h
Tmax [17]: 8 h
Cmax [18]: 240 nM
Cmax [13]: 200 nM

NC(=O)N1c2ccccc2C[C@@H](O[C@@H]2O[C@H](C(=O)O)[C@@H](O)[C@H](O)[C@H]2O)c2ccccc21
dose excreted [4]: 5.62%
half-life [12]: 14.2 h
half-life [14]: 10.3 h

NC(=O)N1c2ccccc2C[C@H](O[C@@H]2O[C@H](C(=O)O)[C@@H](O)[C@H](O)[C@H]2O)c2ccccc21
dose excreted [4]: 38.8%
half-life [12]: 9.9 h
half-life [14]: 10.8 h

NC(=O)N1c2ccccc2CC(O)c2ccccc21 (racemic) [LICARBAZEPINE]
clearance [19]: 90 mL/min
AUC(0-t) at 72 h [20]: 109 µM·h
dose excreted at 72 h [21]: 42.8%
clearance [22]: 58.5 mL/min
clearance [23]: 92 mL/min
CL renal [24]: 21.8 mL/min
AUC(0-t) at 72 h [25]: 142 µM·h
CL renal [26]: 28.3 mL/min
CL renal [27]: 25 mL/min
AUC(0-t) at 72 h [28]: 280 µM·h
dose excreted at 72 h [29]: 24.3%
dose excreted at 72 h [30]: 30.7%
AUC at 0.5 h [31]: 261 µM·h

NC(=O)N1c2ccccc2C[C@H](O)c2ccccc21 [ESLICARBAZEPINE]
CL renal [1]: 18.3 mL/min
Vd [2]: 45.9 L
dose excreted [4]: 21.8%
half-life [5]: 10.6 h
CL renal at 0.5 h [6]: 15 mL/min
AUC(0-t) at 72 h [7]: 92.2 µM·h
clearance [8]: 42.7 mL/min
clearance [10]: 71.2 mL/min
AUC(0-t) at 72 h [11]: 192 µM·h
Cmax [13]: 11000 nM
half-life [14]: 8.5 h
clearance [15]: 71.2 mL/min
AUC at 48 h [32]: 241 µM·h
AUC(0-t) at 72 h [16]: 69 µM·h

NC(=O)N1c2ccccc2CC(=O)c2ccccc21 [OXCARBAZEPINE]
bioavailability [33]: 99%
AUC [34]: 6.8 µM·h
Tmax [17]: 0.5 h
Cmax [18]: 80 nM
Cmax [35]: 2000 nM
Tmax [36]: 1 h
Drug uptake (Plasma): 2%
